Measured values reported in ChEMBL document CHEMBL2346534, “Design, synthesis and in vitro anti-proliferative activity of 4,6-quinazolinediamines as potent EGFR-TK inhibitors” (Eur J Med Chem, 2013).

Tests used:
Assay type in all cases: functional
NCI-H522 = assay: Cytotoxicity against human NCI-H522 cells assessed as cell growth at 10^-5 M after 48 hrs by SRB assay; details: NCI-H522, 48 h, read-out: Activity
Summary of the method: (§1)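 NCI 60-panel single-dose primary screen at 10^-5 M. Cells are grown in RPMI 1640 with 5% FBS and 2 mM L-glutamine and preincubated 24 h at 37 °C. Drug exposure is 48 h. Cells are TCA-fixed, stained with SRB and absorbance is read at 515 nm. Results are reported as percent growth of treated cells versus untreated controls, corrected using time-zero plates.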

OVCAR-4 = assay: Cytotoxicity against human OVCAR4 cells assessed as cell growth at 10^-5 M after 48 hrs by SRB assay; details: OVCAR-4, 48 h, read-out: Activity; summary of the method: as §1
UACC-257 = assay: Cytotoxicity against human UACC257 cells assessed as cell growth at 10^-5 M after 48 hrs by SRB assay; details: UACC-257, 48 h, read-out: Activity
Summary of the method: (§2)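 NCI primary single-dose screen at 10^-5 M. Cells grown in RPMI 1640 with 5% FBS and 2 mM L-glutamine, given 24 h before drug addition, then 48 h exposure at 37 °C, 5% CO2. Cells TCA-fixed, stained with SRB, read at 515 nm. Reported as percent growth of treated cells relative to untreated controls.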

HCC 2998 = assay: Cytotoxicity against human HCC2998 cells assessed as cell growth at 10^-5 M after 48 hrs by SRB assay; details: HCC 2998, 48 h, read-out: Activity
Summary of the method: (§3)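 NCI 60 single-dose screen at 10^-5 M. Cells in RPMI 1640 with 5% FBS and 2 mM L-glutamine, preincubated 24 h at 37 °C/5% CO2. Drug from DMSO stock, then 48 h exposure. TCA fixation, SRB staining, absorbance at 515 nm. Result given as percent growth of treated cells relative to untreated control.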

TK-10 = assay: Cytotoxicity against human TK10 cells assessed as cell growth at 10^-5 M after 48 hrs by SRB assay; details: TK-10, 48 h, read-out: Activity; summary of the method: as §2
HOP-92 = assay: Cytotoxicity against human HOP92 cells assessed as cell growth at 10^-5 M after 48 hrs by SRB assay; details: HOP-92, 48 h, read-out: Activity; summary of the method: as §3
SN12C = assay: Cytotoxicity against human SN12C cells assessed as cell growth at 10^-5 M after 48 hrs by SRB assay; details: read-out: Activity; summary of the method: as §1
DU-145 = assay: Cytotoxicity against human DU145 cells assessed as cell growth at 10^-5 M after 48 hrs by SRB assay; details: DU-145, 48 h, read-out: Activity; summary of the method: as §3
SNB-19 = assay: Cytotoxicity against human SNB19 cells assessed as cell growth at 10^-5 M after 48 hrs by SRB assay; details: SNB-19, 48 h, read-out: Activity; summary of the method: as §1
U-251 = assay: Cytotoxicity against human U251 cells assessed as cell growth at 10^-5 M after 48 hrs by SRB assay; details: U-251, 48 h, read-out: Activity; summary of the method: as §2
COLO 205 = assay: Cytotoxicity against human COLO205 cells assessed as cell growth at 10^-5 M after 48 hrs by SRB assay; details: COLO 205, 48 h, read-out: Activity; summary of the method: as §3
Hs-578T = assay: Cytotoxicity against human Hs578T cells assessed as cell growth at 10^-5 M after 48 hrs by SRB assay; details: read-out: Activity; summary of the method: as §3
NCI-H460 = assay: Cytotoxicity against human NCI-H460 cells assessed as cell growth at 10^-5 M after 48 hrs by SRB assay; details: NCI-H460, 48 h, read-out: Activity; summary of the method: as §1
786-0 = assay: Cytotoxicity against human 786-0 cells assessed as cell growth at 10^-5 M after 48 hrs by SRB assay; details: 786-0, 48 h, read-out: Activity; summary of the method: as §3
HL-60(TB) = assay: Cytotoxicity against human HL-60(TB) cells assessed as cell growth at 10^-5 M after 48 hrs by SRB assay; details: HL-60, 48 h, read-out: Activity
Summary of the method: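 NCI 60-panel single-dose screen. Cells were grown in RPMI 1640 with 5% FBS and 2 mM L-glutamine, preincubated 24 h, then exposed to compound at 10^-5 M (from DMSO stock) for 48 h at 37 °C, 5% CO2. Settled suspension cells were TCA-fixed and SRB-stained, with absorbance read at 515 nm. The value is percent growth of treated versus untreated control cells.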

KM12 = assay: Cytotoxicity against human KM12 cells assessed as cell growth at 10^-5 M after 48 hrs by SRB assay; details: KM12, 48 h, read-out: Activity; summary of the method: as §3
MDA-MB-231 = assay: Cytotoxicity against human MDA-MB-231 cells assessed as cell growth at 10^-5 M after 48 hrs by SRB assay; details: MDA-MB-231, 48 h, read-out: Activity; summary of the method: as §3
RXF 393 = assay: Cytotoxicity against human RXF393 cells assessed as cell growth at 10^-5 M after 48 hrs by SRB assay; details: RXF 393, 48 h, read-out: Activity; summary of the method: as §1
IGROV-1 = assay: Cytotoxicity against human IGROV1 cells assessed as cell growth at 10^-5 M after 48 hrs by SRB assay; details: IGROV-1, 48 h, read-out: Activity; summary of the method: as §3
MDA-MB-435 = assay: Cytotoxicity against human MDA-MB-435 cells assessed as cell growth at 10^-5 M after 48 hrs by SRB assay; details: MDA-MB-435, 48 h, read-out: Activity; summary of the method: as §3
HT-29 = assay: Cytotoxicity against human HT-29 cells assessed as cell growth at 10^-5 M after 48 hrs by SRB assay; details: HT-29, 48 h, read-out: Activity; summary of the method: as §3
SF-539 = assay: Cytotoxicity against human SF539 cells assessed as cell growth at 10^-5 M after 48 hrs by SRB assay; details: SF-539, 48 h, read-out: Activity; summary of the method: as §1
OVCAR-8 = assay: Cytotoxicity against human OVCAR8 cells assessed as cell growth at 10^-5 M after 48 hrs by SRB assay; details: OVCAR-8, 48 h, read-out: Activity; summary of the method: as §1
MCF7 = assay: Cytotoxicity against human MCF7 cells assessed as cell growth at 10^-5 M after 48 hrs by SRB assay; details: MCF7, 48 h, read-out: Activity; summary of the method: as §3
OVCAR-5 = assay: Cytotoxicity against human OVCAR5 cells assessed as cell growth at 10^-5 M after 48 hrs by SRB assay; details: OVCAR-5, 48 h, read-out: Activity; summary of the method: as §1
K562 = assay: Cytotoxicity against human K562 cells assessed as cell growth at 10^-5 M after 48 hrs by SRB assay; details: K562, 48 h, read-out: Activity; summary of the method: as §3
SK-MEL-2 = assay: Cytotoxicity against human SK-MEL-2 cells assessed as cell growth at 10^-5 M after 48 hrs by SRB assay; details: SK-MEL-2, 48 h, read-out: Activity; summary of the method: as §1

Structure (SMILES) | growth at 10 µM (NCI-H522) [%] | growth at 10 µM (OVCAR-4) [%] | growth at 10 µM (UACC-257) [%] | growth at 10 µM (HCC 2998) [%] | growth at 10 µM (TK-10) [%] | growth at 10 µM (SN12C) [%] | growth at 10 µM (DU-145) [%] | growth at 10 µM (SNB-19) [%] | growth at 10 µM (U-251) [%] | growth at 10 µM (COLO 205) [%] | growth at 10 µM (Hs-578T) [%] | growth at 10 µM (NCI-H460) [%] | growth at 10 µM (786-0) [%] | growth at 10 µM (HL-60(TB)) [%] | growth at 10 µM (KM12) [%] | growth at 10 µM (MDA-MB-231) [%] | growth at 10 µM (RXF 393) [%] | growth at 10 µM (IGROV-1) [%] | growth at 10 µM (MDA-MB-435) [%] | growth at 10 µM (HT-29) [%] | other results
CCOC(=O)/C(C#N)=C\Nc1ccc2ncnc(Nc3ccccc3Cl)c2c1 | 107 | 124 | 120 | 117 | 53 | 98.8 | 62.1 | 94.5 | 96.3 | 110 | 91 | 98.7 | 91.3 | 95.3 | 88.5 | 86.9 | 91.7 | 79.7 | 100 | 100 | growth at 10 µM (HOP-92): 70.4%; growth at 10 µM (SF-539): 111%; growth at 10 µM (OVCAR-8): 105%; growth at 10 µM (MCF7): 110%; growth at 10 µM (OVCAR-5): 90.1%; growth at 10 µM (K562): 88.6%; growth at 10 µM (SK-MEL-2): 106%
NC(=O)Nc1ccc2ncnc(Nc3ccc(Cl)cc3)c2c1 | 66.2 | 91.9 | 100 | 97.9 | 26.5 | 81.9 | 52 | 78.6 | 95.7 | 101 | 87.8 | 88 | 85.9 | 99.9 | 98.5 | 89.3 | 93.7 | 61 | 97.8 | 91.6 | growth at 10 µM (HOP-92): 74.2%; growth at 10 µM (SF-539): 95.7%; growth at 10 µM (OVCAR-8): 89.5%; growth at 10 µM (MCF7): 86.5%; growth at 10 µM (OVCAR-5): 83.6%; growth at 10 µM (K562): 71.4%; growth at 10 µM (SK-MEL-2): 127%
NC(=O)Nc1ccc2ncnc(Nc3cccc(O)c3)c2c1 | 102 | 112 | 99.8 | 102 | 103 | 94.9 | 90.4 | 93.1 | 87.8 | 94.7 | 105 | 108 | 92.6 | 105 | 96.1 | 104 | 111 | 107 | 101 | 106 | growth at 10 µM (HOP-92): 78%; growth at 10 µM (SF-539): 109%; growth at 10 µM (OVCAR-8): 98.9%; growth at 10 µM (MCF7): 97.3%; growth at 10 µM (OVCAR-5): 98.1%; growth at 10 µM (K562): 103%
CCOC(=O)/C(C#N)=C\Nc1ccc2ncnc(Nc3ccc(Cl)cc3Cl)c2c1 | 95.8 | 95.1 | 97.2 | 119 | 44.2 | 89.5 | 55.9 | 86.4 | 81.3 | 108 | 75.5 | 84.8 | 82.6 | 108 | 79.1 | 85.2 | 77 | 55 | 75.7 | 79.4 | growth at 10 µM (HOP-92): 56.5%; growth at 10 µM (SF-539): 92.7%; growth at 10 µM (OVCAR-8): 87%; growth at 10 µM (MCF7): 87.6%; growth at 10 µM (OVCAR-5): 82.2%; growth at 10 µM (K562): 59.7%; growth at 10 µM (SK-MEL-2): 110%
C#Cc1cccc(Nc2ncnc3ccc(N/C=C(\C#N)C(=O)OCC)cc23)c1 | 86.3 | 94 | 99.8 | 102 | 65.5 | 97.1 | 69.9 | 85.1 | 85.4 | 104 | 103 | 100 | 91.7 | 97.5 | 98.1 | 97.2 | 92.9 | 77.4 | 92 | 98 | growth at 10 µM (HOP-92): 90.3%; growth at 10 µM (SF-539): 97.8%; growth at 10 µM (OVCAR-8): 94.8%; growth at 10 µM (MCF7): 96.8%; growth at 10 µM (OVCAR-5): 89.5%; growth at 10 µM (K562): 96.4%; growth at 10 µM (SK-MEL-2): 123%
CCOC(=O)/C(C#N)=C\Nc1ccc2ncnc(Nc3ccc(Cl)cc3)c2c1 | 79.8 | 89 | 108 | 101 | 51.3 | 87 | 49.2 | 88 | 84.7 | 102 | 89.3 | 70 | 83.1 | 76.2 | 74 | 93.1 | 83.2 | 52.4 | 70.5 | 86.3 | growth at 10 µM (SF-539): 103%; growth at 10 µM (OVCAR-8): 83.3%; growth at 10 µM (MCF7): 111%; growth at 10 µM (OVCAR-5): 92.8%; growth at 10 µM (K562): 61.4%; growth at 10 µM (SK-MEL-2): 105%
